Data on 19 compounds can be found in ChEMBL document CHEMBL4431351, “1,2-Benzisoselenazol-3(2H)-one Derivatives As a New Class of Bacterial Urease Inhibitors” (J Med Chem, 2016).

The subject of assay [1] is Sporosarcina pasteurii. Put plainly: Reversible inhibition of Sporosarcina pasteurii CCM 2056 urease using urea as substrate assessed as ammonia levels after 120 mins by fast dilution assay.
The target of assay [2] is T1, Urease subunit alpha/Urease subunit beta (Helicobacter pylori (strain ATCC 700392 / 26695) (Campylobacterpylori), UniProt P69996). The experiment in a line: Inhibition of recombinant Helicobacter pylori urease expressed in Escherichia coli rosetta DE3 using urea as substrate assessed as transformed cell urea splitting activity preincubated for 2 hrs followed by substrate addition measured after 2 hrs by Berthelot assay. Put shortly:
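Induced, PBS-washed E. coli Rosetta pGEM::ureOP cells (1×10⁹ cfu/mL) held 2 h with inhibitor in 10 mM PBS. Urea then added to 5 mM. Ammonia in timed aliquots measured by Berthelot assay against an inhibitor-free reference. DMF effect checked. Three repeats.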

Assay [3] relates to Sporosarcina pasteurii. The experiment in a line: Competitive inhibition of Sporosarcina pasteurii CCM 2056 urease using urea as substrate assessed as ammonia levels after 120 mins by Lineweaver-Burk plot analysis. In short, it runs like this: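 Purified native S. pasteurii urease (113.5 pM final) preincubated with rising inhibitor levels in 3 mM phosphate buffer pH 7.5, 37°C, until equilibrium; urea 1–60 mM then added. Initial rates measured by phenol-hypochlorite ammonia read-out; mode and constants from Lineweaver-Burk plots using at least 5 inhibitor concentrations.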

Assay [4] can be described thus: Steady state inhibition of Sporosarcina pasteurii CCM 2056 urease using urea as substrate assessed as inhibition constant for final enzyme conformation-inhibitor complex by measuring ammonia levels after 120 mins by phenol-hypochlorite method. In short, it runs like this:
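S. pasteurii urease (113.5 pM final) added to stirred mixtures with 25 mM urea and varied inhibitor (water or DMF), 3 mM phosphate pH 7.5, 37°C. Ammonia sampled over 120 min by phenol-hypochlorite. Progress curves fitted to integrated slow-binding equation. Ki and Ki* derived using Km and Vmax of uninhibited enzyme.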

The target in assay [5] is T2, Urease subunit alpha/Urease subunit beta (Helicobacter pylori (strain ATCC 700392 / 26695) (Campylobacterpylori), UniProt P69996+P14916). The experiment in a line: (§1) Inhibition of recombinant Helicobacter pylori urease expressed in Escherichia coli rosetta DE3 using urea as substrate assessed as transformed cell urea splitting activity after 2 hrs by Berthelot assay. Put shortly: (§2)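 E. coli Rosetta pGEM::ureOP cells grown in LB with ampicillin at 37°C, induced with 0.75 mM IPTG and 0.75 mM Ni²⁺ for 24 h at 22°C, then washed thrice in PBS. Cells (1×10⁹ cfu/mL final) start the reaction in 10 mM PBS with 5 mM urea and inhibitor. Timed aliquots read by Berthelot; triplicate.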

For assay [6], the target named is T1, Urease subunit alpha/Urease subunit beta. The experiment in a line: Inhibition of urease in Helicobacter pylori J99 in Brucella broth using urea as substrate preincubated for 2 hrs followed by substrate addition measured after 2 hrs by Berthelot assay. Type of assay: protein-complex assay. Put shortly:
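Unwashed H. pylori J99 cells from 48 h Brucella broth culture (5% FBS, 1% IsoVitalex), resuspended in 10 mM PBS pH 7.2, about 1×10⁷ cfu/mL. Cells preincubated 2 h with inhibitor before 5 mM urea was added. Timed aliquots assayed by Berthelot method; three repeats.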

The target in assay [7] is T2, Urease subunit alpha/Urease subunit beta. The experiment in a line: (§3) Inhibition of urease in Helicobacter pylori J99 in Brucella broth using urea as substrate after 2 hrs by Berthelot assay. Format: protein-complex assay. Put shortly: (§4)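 H. pylori J99 passaged on blood Columbia agar, microaerophilic, 37°C. Then grown 48 h in Brucella broth with 5% FBS and 1% IsoVitalex, spun once and resuspended in 10 mM PBS pH 7.2 without washing. About 1×10⁷ cfu/mL added to PBS with 5 mM urea and inhibitor. Berthelot ammonia read-out, triplicate.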

Assay [8] has as its target T1, Urease subunit alpha/Urease subunit beta. Put plainly: Inhibition of recombinant Helicobacter pylori urease expressed in Escherichia coli rosetta DE3 after 120 mins by Berthelot colorimetric analysis. Put shortly:
(§5)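 Homogeneous recombinant H. pylori urease purified from E. coli Rosetta (DE3) pGEM::ureOP (488 pM final) added to mixtures with rising inhibitor levels and 0.1–2.5 mM urea, 3 mM phosphate pH 7.5, 37°C. Ammonia measured by Berthelot reaction. Ki from Lineweaver-Burk plots, at least 5 inhibitor concentrations, in triplicate.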

Assay [9] concerns the target Urease subunit alpha/Urease subunit beta (Helicobacter pylori (strain ATCC 700392 / 26695) (Campylobacterpylori)) (UniProt P69996+P14916). Put plainly: Competitive reversible inhibition of recombinant Helicobacter pylori urease […] in transformed Escherichia coli rosetta DE3 after 120 mins by Lineweaver-Burk plot analysis. Format: protein-complex assay. Put shortly: as §5

Assay [10] has as its target T1, Urease subunit alpha/Urease subunit beta. The description is as §1. Put shortly:
as §2

Assay [11] shares this target. Described as §3. Format: protein-complex assay. Put shortly:
as §4

The source made the active and inactive calls. The calls are words filed in the database; no cut-off is given here.

T2 sequence (P69996 whole entry): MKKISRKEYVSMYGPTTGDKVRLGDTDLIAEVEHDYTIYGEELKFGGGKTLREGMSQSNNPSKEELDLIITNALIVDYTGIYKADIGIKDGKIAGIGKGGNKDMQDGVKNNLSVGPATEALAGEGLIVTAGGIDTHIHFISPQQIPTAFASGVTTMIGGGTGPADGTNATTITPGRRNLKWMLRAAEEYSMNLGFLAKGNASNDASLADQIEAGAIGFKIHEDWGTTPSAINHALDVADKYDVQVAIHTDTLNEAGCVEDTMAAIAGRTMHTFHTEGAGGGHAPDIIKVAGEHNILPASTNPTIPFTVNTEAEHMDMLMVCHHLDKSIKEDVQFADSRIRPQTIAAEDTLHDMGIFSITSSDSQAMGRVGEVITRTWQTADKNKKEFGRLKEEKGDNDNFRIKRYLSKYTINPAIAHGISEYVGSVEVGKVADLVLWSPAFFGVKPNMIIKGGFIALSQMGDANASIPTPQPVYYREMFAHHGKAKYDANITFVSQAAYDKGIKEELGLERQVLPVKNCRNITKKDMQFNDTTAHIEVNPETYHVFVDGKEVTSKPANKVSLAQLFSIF
T2 sequence (P14916 whole entry): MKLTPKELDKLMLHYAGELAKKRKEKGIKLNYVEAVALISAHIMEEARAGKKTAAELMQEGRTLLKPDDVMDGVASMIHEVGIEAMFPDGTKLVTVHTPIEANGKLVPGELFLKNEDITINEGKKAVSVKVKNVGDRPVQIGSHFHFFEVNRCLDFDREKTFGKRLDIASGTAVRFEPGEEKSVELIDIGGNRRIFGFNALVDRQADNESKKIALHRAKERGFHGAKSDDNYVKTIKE
T1 sequence (P69996 whole entry): as the sequence (P69996 whole entry) above
T1 sequence (P14916 whole entry, further chain): as the sequence (P14916 whole entry) above
Sequence of Urease subunit alpha/Urease subunit beta (Helicobacter pylori (strain ATCC 700392 / 26695) (Campylobacterpylori)) (P14916 whole entry, looked up): as the sequence (P14916 whole entry) above
Sequence of Urease subunit alpha/Urease subunit beta (Helicobacter pylori (strain ATCC 700392 / 26695) (Campylobacterpylori)) (P69996 whole entry, looked up): as the sequence (P69996 whole entry) above

For the compound `O=C(O)CCCNC(=O)c1ccccc1[Se][Se]c1ccccc1C(=O)NCCCC(=O)O`, the “reversible inhibition (qualitative)” value in assay [1] was “Active”. The IC50 in assay [2] was 35.4 µM; in assay [5], “Not Active”; in assay [6] it was 421 µM; in assay [7] it was “Not Active”. Further, in [3], the “competitive inhibition (qualitative call)” value (“competitive inhibition” below) was “Active”. For the same compound, in [4], the Ki was determined as 15.1 µM.

Turning to `COC(=O)CCCNC(=O)c1ccccc1[Se][Se]c1ccccc1C(=O)NCCCC(=O)OC`, the Ki in assay [8] is 0.184 µM; in assay [4], 0.00348 µM. In addition, the “reversible inhibition (qualitative)” value in [1] is “Active”. Further, the IC50 in assay [2] is 20.1 µM; in assay [5], “Not Active”; in [6], 11.8 µM; in [7], “Not Active”. The “competitive inhibition” value in assay [3] was “Active”. Moreover, the “inhibition mode (competitive reversible)” value in assay [9] was “Active”.

For `CC(C)[C@@H](C(=O)O)n1[se]c2ccccc2c1=O`, in assay [1], the “reversible inhibition (qualitative)” value was “Active”. Besides, the IC50 came out at 38.4 µM in assay [2], 186 µM in assay [10], 25.4 µM in assay [6] and 390 µM in [11]. Besides, the “competitive inhibition” value in [3] was “Active”. Also, the Ki in assay [4] was 1.01 µM.

In the case of `O=C(O)CNC(=O)c1ccccc1[Se][Se]c1ccccc1C(=O)NCC(=O)O`, the “reversible inhibition (qualitative)” value in assay [1] was “Active”. For the same compound, the half-maximal inhibitory concentration (IC50) in assay [2] is 121 µM; in [10], 163 µM; in assay [6] it was 358 µM; in assay [7], “Not Active”. The “competitive inhibition” value in [3] was “Active”. The Ki in assay [4] was 10.3 µM.

For `COC(=O)[C@H](CC(C)C)n1[se]c2ccccc2c1=O`, the “reversible inhibition (qualitative)” value in assay [1] was “Active”. The IC50 in [2] was 35.2 µM; in [10], 127 µM; in assay [6], 3.3 µM; in assay [7], “Not Active”. The “competitive inhibition” value in [3] is “Active”. Further, the Ki in assay [4] is 0.0763 µM.

Consider `COC(=O)[C@@H](CC(C)C)n1[se]c2ccccc2c1=O`, for which the “reversible inhibition (qualitative)” value in assay [1] was “Active”. Besides, the IC50 worked out at 40.9 µM in [2], 121 µM in assay [10], 3.14 µM in assay [6] and 75.7 µM in assay [11]. Moreover, the “competitive inhibition” value in assay [3] is “Active”. Moreover, the Ki in assay [4] stood at 0.0261 µM.

On to `CCC(C)[C@@H](C(=O)OC)n1[se]c2ccccc2c1=O` (stereo partly drawn), for which the “reversible inhibition (qualitative)” value in [1] was “Active”. In addition, the IC50 in [2] was 25.8 µM; in [10] it was 96 µM; in assay [6], 4.07 µM; in [7] it was “Not Active”. Moreover, in assay [3], the “competitive inhibition” value is “Active”. In addition, in assay [4], the Ki came to 0.164 µM.

In the case of `COC(=O)Cn1[se]c2ccccc2c1=O`, the “reversible inhibition (qualitative)” value in [1] is “Active”. Further, the concentration for half-maximal inhibition (IC50) amounted to 9.2 µM in [2], 108 µM in [10], 2.12 µM in [6] and 3.47 µM in assay [11]. Moreover, the “competitive inhibition” value in assay [3] was “Active”. The Ki in assay [4] stood at 0.084 µM.

In the case of `CC(=O)NO` [ACETOHYDROXAMIC ACID], the results for the Ki in [8] and in assay [4] were 96 µM and 3.3 µM, respectively. Moreover, the “reversible inhibition (qualitative)” value in assay [1] is “Active”. Besides, the IC50 is 96 µM in assay [2], 154 µM in assay [10], 156 µM in assay [6] and “Not Active” in [7]. Moreover, the “competitive inhibition” value in [3] was “Active”.

For `C[C@@H](C(=O)O)n1[se]c2ccccc2c1=O`, the “reversible inhibition (qualitative)” value in assay [1] is “Active”. Also, the IC50 in assay [2] is 196 µM; in assay [5], “Not Active”; in assay [6], 611 µM; in assay [7] it was “Not Active”. Also, the “competitive inhibition” value in assay [3] was “Active”. Besides, the Ki in assay [4] amounted to 0.883 µM.

For `C[C@H](c1ccccc1)n1[se]c2ccccc2c1=O`, the “reversible inhibition (qualitative)” value in assay [1] was “Active”. The half-inhibitory concentration (IC50) is 25.3 µM in [2], “Not Active” in assay [5], 5.04 µM in [6] and “Not Active” in assay [7]. For the same compound, the “competitive inhibition” value in assay [3] is “Active”. In addition, in assay [4], the Ki is 0.139 µM.

For `O=c1[nH][se]c2ccccc12`, the “reversible inhibition (qualitative)” value in assay [1] is “Active”. For the same compound, the IC50 in assay [2] was 1.28 µM; in assay [10], 48.6 µM; in assay [6], 6.92 µM; in assay [7], “Not Active”. Further, the “competitive inhibition” value in assay [3] is “Active”. Further, the Ki in assay [4] amounted to 0.0247 µM.

Consider `CCC(CO)NC(=O)c1ccccc1[Se][Se]c1ccccc1C(=O)NC(CC)CO` (stereo not drawn), for which the Ki in assay [8] was found to be 3.26 µM; in assay [4], 0.00462 µM. In addition, in assay [1], the “reversible inhibition (qualitative)” value is “Active”. Besides, the IC50 in assay [2] was 108 µM; in assay [5] it was “Not Active”; in assay [6], 115 µM; in assay [7] it was “Not Active”. In addition, in [3], the “competitive inhibition” value is “Active”. In addition, the “inhibition mode (competitive reversible)” value in [9] is “Active”.

Regarding `COC(=O)[C@H](C)n1[se]c2ccccc2c1=O`, the “reversible inhibition (qualitative)” value in assay [1] was “Active”. Besides, the 50% inhibitory concentration (IC50) in assay [2] was 19 µM; in assay [10] it was 75 µM; in assay [6], 3.91 µM; in [11], 75.1 µM. Besides, in [3], the “competitive inhibition” value was “Active”. Besides, the inhibition constant Ki in assay [4] was found to be 0.0326 µM.

For the compound `CC(C)C[C@@H](C(=O)O)n1[se]c2ccccc2c1=O`, the “reversible inhibition (qualitative)” value in [1] was “Active”. The 50% inhibitory concentration (IC50) in assay [2] was 95 µM; in assay [10] it was 301 µM; in assay [6], 69.5 µM; in [7], “Not Active”. In addition, the “competitive inhibition” value in assay [3] is “Active”. The inhibition constant Ki in [4] came out at 0.936 µM.

In the case of `O=C(O)C[C@@H](C(=O)O)n1[se]c2ccccc2c1=O`, in assay [1], the “reversible inhibition (qualitative)” value was “Active”. The 50% inhibitory concentration (IC50) in assay [2] was 319 µM; in assay [10] it was 388 µM; in [6] it was 50.8 µM; in assay [7], “Not Active”. Also, the “competitive inhibition” value in assay [3] was “Active”. Further, in assay [4], the Ki stood at 2.41 µM.

As for `O=c1c2ccccc2[se]n1[C@H](CO)c1ccccc1`, the “reversible inhibition (qualitative)” value in [1] is “Active”. The IC50 is 22.7 µM in [2], 79 µM in assay [10], 5.03 µM in assay [6] and “Not Active” in [7]. Moreover, in assay [3], the “competitive inhibition” value is “Active”. The Ki in assay [4] was found to be 0.0121 µM.

Turning to `C[C@H](NC(=O)c1ccccc1[Se][Se]c1ccccc1C(=O)N[C@@H](C)C(=O)O)C(=O)O`, in [1], the “reversible inhibition (qualitative)” value was “Active”. The 50% inhibitory concentration (IC50) in [2] is 25.9 µM; in [10], 85 µM; in assay [6], 183 µM; in assay [7], “Not Active”. For the same compound, the “competitive inhibition” value in assay [3] is “Active”. Moreover, the inhibition constant (Ki) in assay [4] is 14.9 µM.

With `O=C(O)CCCn1[se]c2ccccc2c1=O`, the “reversible inhibition (qualitative)” value in assay [1] is “Active”. The IC50 is 37 µM in assay [2], 103 µM in assay [10], 98 µM in assay [6] and “Not Active” in [7]. Also, the “competitive inhibition” value in assay [3] is “Active”. In [4], the inhibition constant Ki stood at 0.806 µM.

By IC50 is commonly meant the concentration needed to halve the response being measured. Broadly, the Ki is a measure of affinity in units of concentration, obtained from inhibition or displacement.
